Published values of several laboratories.
Protocols differ between the studies behind these lines. ≈ marks a conversion by molar mass, not a printed value.

Structure (SMILES)	target or system	assay	test system	conditions	endpoint	result
O=c1c(-c2ccc(O)cc2)coc2c([C@@H]3O[C@H](CO)[C@@H](O)[C@H](O)[C@H]3O)c(O)ccc12	–	–	Caco-2	100 µg/mL, 2 h	Papp B→A	5.66 ×10⁻⁶ cm/s
COc1ccc(-c2nn(-c3ccccc3)cc2C=NNc2cn[nH]c(=O)c2Cl)cc1	Jurkat	cell growth or viability, imaging	–	–	CC50	> 40 µM
O=c1c(O[C@@H]2O[C@H](CO)[C@H](O)[C@H](O)[C@H]2O)c(-c2ccc(O)c(O)c2)oc2cc(O)cc(O)c12	–	–	Caco-2	100 µg/mL	Papp A→B	0.383 ×10⁻⁶ cm/s
CC[C@H](C)[C@H](NC(=O)[C@H](CCC(=O)O)NC(=O)[C@H](CCC(=O)O)NC(=O)[C@@H]1CCCN1C(=O)[C@H](CO)NC(=O)[C@H](C)NC(=O)[C@H](CC(=O)O)NC(=O)[C@H](CCC(=O)O)NC(=O)[C@H](CCC(=O)O)NC(=O)[C@@H]1CCCN1C(=O)[C@H](CCCCNC(=O)COCCOCCNC(=O)COCCOCCNC(=O)CC[C@H](NC(=O)CCCCCCCCCCCCCCCCC(=O)O)C(=O)O)NC(=O)[C@H](C)NC(=O)[C@@H]1CCCN1C(=O)[C@H](C)NC(=O)CC(C)C)C(=O)N[C@@H](CCC(N)=O)C(=O)N[C@@H](CCCNC(=N)N)C(=O)N[C@@H](Cc1ccc(O)cc1)C(=O)N[C@@H](Cc1ccc(O)cc1)C(=O)N[C@H](C(=O)N[C@@H](CO)C(=O)N[C@@H](CC(C)C)C(=O)N[C@@H](CCCNC(=N)N)C(=O)N[C@@H](Cc1c[nH]cn1)C(=O)N[C@@H](Cc1ccc(O)cc1)C(=O)N[C@@H](Cc1ccc(O)cc1)C(=O)N[C@@H](CC(N)=O)C(=O)N[C@@H](Cc1c[nH]c2ccccc12)C(=O)N[C@@H](CC(C)C)C(=O)N[C@H](C(=O)N[C@@H](CCCNC(=N)N)C(=O)N[C@@H](CCC(N)=O)C(=O)N[C@@H](CCCNC(=N)N)C(=O)N[C@@H](Cc1ccc(O)cc1)C(N)=O)[C@@H](C)O)C(C)C	–	–	male beagle dog, plasma	subcutaneous, 5 nmol/kg	Tmax	32 h
COc1cc(/C=C/c2cc(/C=C/c3ccc(O)c(OC)c3)n(-c3ccc(Cl)cc3Cl)n2)ccc1O	WRL68	cell growth or viability, MTT	–	48 h	CC50	> 99 µM
CCN1CCN(Cc2ccc(Nc3nc4ccc(Oc5ccnc(NC(=O)C6CCN(C)CC6)c5)cc4n3C)cc2C(F)(F)F)CC1	–	–	–	–	pKa	8.8
COc1cc(/C=C/C(=O)/C=C/c2ccc(O)c(OC)c2)ccc1O	WRL68	cell growth or viability, MTT	–	3.2 µg/mL, 48 h	viability	11.5%
N#Cc1ccc(C[C@H](Nc2ncc(-c3ccc(F)cc3)o2)C(=O)N2CCc3ccccc32)cc1	–	–	aqueous buffer	2 h, pH 7.4, 37 °C	kinetic solubility	1.8 µM (≈ 0.814 µg/mL)
COc1cc(C2Oc3cc([C@H]4Oc5cc(O)cc(O)c5C(=O)[C@@H]4O)ccc3OC2CO)ccc1O (some centres unmarked)	–	–	Caco-2	100 µg/mL, 2 h	Papp B→A	17.2 ×10⁻⁶ cm/s
Cc1cc(C)c(CNC(=O)c2cc(Cl)c3c(c2C)O[C@@](C)([C@H]2CC[C@H](N(C)C)CC2)O3)c(=O)[nH]1	–	–	Caco-2	10 µM	Papp B→A	20.4 ×10⁻⁶ cm/s
NC/C(=C\F)COc1cccc(Cn2c(=S)[nH]c(=O)c3[nH]cnc32)c1	ATP-dependent translocase ABCB1 (ABCB1, Homo sapiens, UniProt P08183)	transporter efflux, inhibitor	–	30 µM	inhibition	< 50%
